Reference: ChEMBL document CHEMBL2203146, “Search for anticonvulsant and analgesic active derivatives of dihydrofuran-2(3H)-one” (Bioorg Med Chem, 2012)
Activity calls are given as the source filed them.

Tests used:
[1] = system: Mus musculus; experiment: Neurotoxicity in albino CF1 mouse assessed as minimal motor impairment at 300 mg/kg, ip after 4 hrs by rotorod test; format: toxicity, organism-based; parameters: dose 300 mg/kg, route intraperitoneal; conditions: in vivo
Summary of the method: (§1)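 Rotarod in male CF No. 1 mice after ip dosing (30, 100, 300 mg/kg; saline or 0.5% methylcellulose) at 15–240 min. Knurled plastic rod, 1-inch diameter, 6 rpm. Toxicity means failing to stay on for 1 min on three successive attempts. Recorded as toxic/tested.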

[2] = system: Mus musculus; experiment: Anticonvulsant activity in albino CF1 mouse assessed as protection against maximal electroshock-induced seizures at 100 mg/kg, ip after 0.5 hr; format: functional, organism-based; parameters: dose 100 mg/kg
Summary of the method: (§2)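 Male albino CF No. 1 mice (18–25 g) dosed ip at 30, 100 and 300 mg/kg in saline or 0.5% methylcellulose, tested 15, 30, 60 and 240 min after dosing. Maximal electroshock seizures elicited with 60-cycle alternating current. Scored as animals protected/animals tested, small qualitative groups.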

[3] = system: Mus musculus; experiment: Anticonvulsant activity in albino CF1 mouse assessed as protection against maximal electroshock-induced seizures at 300 mg/kg, ip after 4 hrs; format: functional, organism-based; parameters: dose 300 mg/kg; summary of the method: as §2
[4] = system: Mus musculus; experiment: Anticonvulsant activity in albino CF1 mouse assessed as protection against maximal electroshock-induced seizures at 100 mg/kg, ip after 4 hrs; format: functional, organism-based; parameters: dose 100 mg/kg; summary of the method: as §2
[5] = system: Mus musculus; experiment: Anticonvulsant activity in albino CF1 mouse assessed as protection against maximal electroshock-induced seizures at 100 mg/kg, ip after 0.25 hr; format: functional, organism-based; parameters: dose 100 mg/kg; summary of the method: as §2
[6] = system: Mus musculus; experiment: Neurotoxicity in albino CF1 mouse assessed as minimal motor impairment at 100 mg/kg, ip after 0.25 hr by rotorod test; format: toxicity, organism-based; parameters: dose 100 mg/kg, route intraperitoneal; conditions: in vivo; summary of the method: as §1
[7] = system: Mus musculus; experiment: Anticonvulsant activity in albino CF1 mouse assessed as protection against maximal electroshock-induced seizures at 100 mg/kg, ip after 1 hr; format: functional, organism-based; parameters: dose 100 mg/kg; summary of the method: as §2
[8] = system: Mus musculus; experiment: Anticonvulsant activity in albino CF1 mouse assessed as protection against maximal electroshock-induced seizures at 300 mg/kg, ip after 0.5 hr; format: functional, organism-based; parameters: dose 300 mg/kg; summary of the method: as §2
[9] = system: Mus musculus; experiment: Anticonvulsant activity in albino CF1 mouse assessed as protection against subcutaneous metrazol-induced seizures at 30 to 300 mg/kg, ip after 0.5 to 4 hrs; format: functional, organism-based
Summary of the method: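 CF No. 1 male mice dosed ip at 30, 100 or 300 mg/kg (saline or 0.5% methylcellulose), then given pentetrazole 85 mg/kg sc as 0.5% solution in posterior midline. Watched 30 min. Protection means no threshold seizure (single clonic spasm episode of at least 5 s). Expressed as protected/tested.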

[10] = system: Mus musculus; experiment: Neurotoxicity in albino CF1 mouse assessed as minimal motor impairment at 300 mg/kg, ip after 0.5 hr by rotorod test; format: toxicity, organism-based; parameters: dose 300 mg/kg, route intraperitoneal; conditions: in vivo; summary of the method: as §1
[11] = system: Mus musculus; experiment: Neurotoxicity in albino CF1 mouse assessed as minimal motor impairment at 100 mg/kg, ip after 0.5 hr by rotorod test; format: toxicity, organism-based; parameters: dose 100 mg/kg, route intraperitoneal; conditions: in vivo; summary of the method: as §1
[12] = system: Mus musculus; experiment: Neurotoxicity in albino CF1 mouse assessed as minimal motor impairment at 100 mg/kg, ip after 1 hr by rotorod test; format: toxicity, organism-based; parameters: dose 100 mg/kg, route intraperitoneal; conditions: in vivo; summary of the method: as §1
[13] = system: Mus musculus; experiment: Neurotoxicity in albino CF1 mouse assessed as minimal motor impairment at 100 mg/kg, ip after 4 hrs by rotorod test; format: toxicity, organism-based; parameters: dose 100 mg/kg, route intraperitoneal; conditions: in vivo; summary of the method: as §1
[14] = system: Mus musculus; experiment: Analgesic activity in albino CF1 mouse assessed as inhibition of heat-induced paw licking or jumping behaviour administered after 30 mins prior heat challenge by hot plate method; format: functional
[15] = system: Mus musculus; experiment: […] activity in ip dosed albino CF1 mouse assessed as inhibition of phenylbenzoquinone-induced writhing administered after 30 mins prior challenge; format: functional
Summary of the method: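 Male Albino Swiss (CD-1) mice, 6-8 per dose. Compound given ip in 0.5% methylcellulose. 30 min later, 0.25 ml of 0.02% phenylbenzoquinone injected. After 5 min, writhes counted over 10 min. % effect = (vehicle mean − drug mean)/vehicle mean × 100. ED50 derived; Student's t-test.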

[16] = system: Mus musculus; experiment: Anesthetic activity in albino CF1 mouse assessed as latency in response to thermal stimuli administered as 1% solution, sc measured after 15 mins by modified tail immersion test; format: functional
Summary of the method: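 Male Albino Swiss (CD-1) mice, 6-8 per group, tested at 1% and 2% compound concentration. Tail distal 3 cm immersed in water at 50 ± 0.5 °C 15 min after treatment. Tail-withdrawal latency recorded with a 20 s cutoff. Value is % difference in latency vs vehicle-treated mice. Mean ± SEM, Student's t-test.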

[17] = system: Mus musculus; experiment: Anesthetic activity in […] assessed as latency in response to thermal stimuli administered as 2% solution, sc measured after 15 mins by modified tail immersion test; format: functional, albino CF1

Structure (SMILES) | Activity [1] | Activity [2] | Activity [3] | Activity [4] | Activity [5] | Activity [6] | Activity [7] | Activity [8] | Activity [9] | Activity [10] | Activity [11] | Activity [12] | Activity [13] | ED50 [14] [mg/kg] | ED50 [15] [mg/kg] | Activity [16] [%] | Activity [17] [%]
C/C(NCc1ccccc1)=C1\CCOC1=O | Non-toxic | inactive | inactive | inactive | inactive | Non-toxic | inactive | Active | inactive | Non-toxic | Non-toxic | Non-toxic | Non-toxic | – | – | – | –
COc1ccc(CCN/C(C)=C2/CCOC2=O)cc1OC | Non-toxic | inactive | inactive | inactive | inactive | Non-toxic | inactive | Active | inactive | Non-toxic | Non-toxic | Non-toxic | Non-toxic | – | – | – | –
Cc1cccc(C)c1NC1CCOC1=O (configuration not stated) | Non-toxic | inactive | inactive | inactive | – | – | – | inactive | inactive | Non-toxic | Non-toxic | – | Non-toxic | – | – | – | –
CC1CC(N2CCN(c3ccccc3)CC2)C(=O)O1 (mixture of isomers) | Non-toxic | inactive | inactive | inactive | inactive | Non-toxic | inactive | Active | inactive | Toxic | Non-toxic | Non-toxic | Non-toxic | – | – | – | –
CC1CC(NCc2ccccc2)C(=O)O1.Cl (mixture of isomers) | Non-toxic | inactive | inactive | inactive | – | – | – | inactive | inactive | Non-toxic | Non-toxic | – | Non-toxic | – | – | – | –
O=C1OCCC1N1C(=O)c2ccccc2C1=O (racemic) | Non-toxic | inactive | inactive | inactive | – | – | – | inactive | inactive | Toxic | Toxic | – | Non-toxic | 33.9 | 4.5 | – | –
Cl.O=C1OCCC1N1CCOCC1 (racemic) | Non-toxic | inactive | inactive | inactive | – | – | – | inactive | inactive | Toxic | Non-toxic | – | Non-toxic | 9.9 | 5.4 | – | –
COc1ccccc1N1CCN(C2CCOC2=O)CC1 (racemic) | Non-toxic | inactive | inactive | inactive | inactive | Non-toxic | inactive | Active | inactive | Toxic | Non-toxic | Non-toxic | Non-toxic | 0.7 | 0.3 | 97 | 152
COc1cccc(N2CCN(C3CCOC3=O)CC2)c1 (racemic) | Non-toxic | inactive | inactive | inactive | – | – | – | Active | inactive | Non-toxic | Non-toxic | – | Non-toxic | 3.2 | 3 | 6 | 75
COc1ccc(N2CCN(C3CCOC3=O)CC2)cc1 (racemic) | Non-toxic | inactive | inactive | inactive | – | – | – | inactive | inactive | Non-toxic | Non-toxic | – | Non-toxic | 32.5 | 9.6 | -3 | 49
O=C1OCCC1N1CCN(c2ccc(F)cc2)CC1 (racemic) | Toxic | inactive | inactive | inactive | – | – | – | inactive | inactive | Toxic | Toxic | – | Toxic | – | – | – | –
O=C1CC(N2CCN(c3ccccc3)CC2)CO1 (racemic) | Non-toxic | inactive | inactive | inactive | – | – | – | inactive | inactive | Toxic | Toxic | – | Non-toxic | – | – | – | –
O=C1OCCC1N1CCC(Cc2ccccc2)CC1 (racemic) | Toxic | inactive | inactive | inactive | inactive | Non-toxic | inactive | Active | inactive | Toxic | Non-toxic | Non-toxic | Non-toxic | – | – | – | –
Cl.O=C1OCCC1NCc1ccccc1 (racemic) | Non-toxic | inactive | inactive | inactive | – | – | – | inactive | inactive | Non-toxic | Non-toxic | – | Non-toxic | 4.3 | 2.4 | 1 | 64
COc1ccc(CNC2CCOC2=O)cc1.Cl (racemic) | Non-toxic | inactive | inactive | inactive | – | – | – | inactive | inactive | Non-toxic | Non-toxic | – | Non-toxic | – | – | – | –
O=C1OCCC1NCc1ccccc1C(F)(F)F (racemic) | Non-toxic | inactive | inactive | inactive | – | – | – | inactive | inactive | Non-toxic | Non-toxic | – | Non-toxic | – | – | – | –
COc1cc2c(cc1OC)CN(C1CCOC1=O)CC2 (racemic) | Non-toxic | inactive | inactive | inactive | – | – | – | inactive | inactive | Non-toxic | Non-toxic | – | Non-toxic | 39.8 | 6.1 | – | –
CC(=O)Oc1ccccc1C(=O)O [ASPIRIN] | – | – | – | – | – | – | – | – | – | – | – | – | – | – | 39.2 | – | –
CCN(CC)CC(=O)Nc1c(C)cccc1C [LIDOCAINE] | – | – | – | – | – | – | – | – | – | – | – | – | – | – | – | 132 | 173
Cc1cccc(C)c1NC(=O)C1CCCCN1C (configuration not stated) [MEPIVACAINE] | – | – | – | – | – | – | – | – | – | – | – | – | – | – | – | 95 | 117
CN1CC[C@]23c4c5ccc(O)c4O[C@H]2[C@@H](O)C=C[C@H]3[C@H]1C5 [MORPHINE] | – | – | – | – | – | – | – | – | – | – | – | – | – | 3.4 | 2.4 | – | –
